According to ChEMBL document CHEMBL1821604, “Anticancer activity and cDNA microarray studies of a (RS)-1,2,3,5-tetrahydro-4,1-benzoxazepine-3-yl]-6-chloro-9H-purine, and an acyclic (RS)-O,N-acetalic 6-chloro-7H-purine” (Eur J Med Chem, 2011):

Experiments:
[1] = tested on: MCF-10A; experiment: Cytotoxicity against human MCF10A cells after 6 days by SRB colorimetric assay; type: cell-based; details: 144 h
[2] = Therapeutic index, ratio of IC50 for human MCF10A cells to IC50 for human MCF7 cells; type: cell-based; details: MCF10A cells (normal) versus MCF7 cells (cancer), read-out: Ratio IC50
How it was run: (§1)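 Each cell line grown in DMEM with 10% FBS, 37 °C, 5% CO₂. Cells seeded and allowed 24 h, then drug added in medium (≤0.1% v/v DMSO). Medium and drug renewed at day 3, cells kept 3 more days. Sulforhodamine-B read at 492 nm. IC₅₀ taken from semilog dose-response curves by linear interpolation, triplicate wells, at least twice. Index = IC₅₀ normal line / IC₅₀ cancer line.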

[3] = tested on: HT-29; experiment: Cytotoxicity against human HT-29 cells after 6 days by SRB colorimetric assay; type: functional, cell-based; details: HT-29, 144 h
[4] = Cytotoxicity against rat IEC-6 cells after 6 days by SRB colorimetric assay; type: cell-based; details: IEC-6, 144 h
[5] = Therapeutic index, ratio of IC50 for rat IEC-6 cells to IC50 for human HT-29 cells; type: cell-based; details: IEC-6 cells (normal) versus HT-29 cells (cancer), read-out: Ratio IC50; how it was run: as §1
[6] = tested on: MCF7; experiment: Induction of apoptosis in human MCF7 cells at IC50 after 48 hrs using annexin V-FITC staining by flow cytometry; type: functional

SMILES | IC50 [1] | selectivity ratio [2] | IC50 [3] | IC50 [4] | selectivity ratio [5] | Activity [6]
O=c1[nH]cc(F)c(=O)[nH]1 [FLUOROURACIL] | 730 nM | 0.17 | 1080 nM | 660 nM | 0.61 | –
CC(=O)O[C@H]1C(=O)[C@@]2(C)[C@H]([C@H](OC(=O)c3ccccc3)[C@]3(O)C[C@H](OC(=O)[C@H](O)[C@@H](NC(=O)c4ccccc4)c4ccccc4)C(C)=C1C3(C)C)[C@]1(OC(C)=O)CO[C@@H]1C[C@@H]2O [PACLITAXEL] | – | – | – | – | – | 43%
